# Compound activity as filed in PubChem BioAssay.
# bCat KO growth: primary screen for growth suppressors in beta-catenin knockout HCT116 cells (colon tumor, human); HCT116 beta-catenin knockout viability, CellTiter-Glo, 60 h; hits give low values; viability, % at 10 µM; actives 1.5% (n = 140,000); AID 818, 2007;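 active = viability at or under a set limit, the compound median less 4 SD, cut at about 6% in these data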;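 note: 0% = Hyamine 1622 control at 20 µM and 100% = untreated cell control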
# H69AR growth 86K: proliferation blockers of H69AR lung cancer cells, primary screen, cell-based, human, 86K library; H69AR lung tumor viability, ATP luminescence, 72 h; hits give low values; viability, % at 10 µM; actives 6% (n = 85,000);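 active = viability at or below 40%; inactive = viability above 40%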;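 note: multidrug resistant small cell line overexpressing MRP-1 efflux transporter; 100% = mean luminescence of untreated control wells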
# PTEN del growth: growth suppression of PTEN-null HCT116, primary screen, cell-based, CellTiter-Glo | HCT116 PTEN-null viability, 60 h; hits give low values | viability, % at 10 µM | actives 1.2% (n = 140,000);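 active = viability at or below a set limit, 4 SD under the median of all tested compounds, cut at about 3.7% in these data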;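 note: PTEN knockout HCT116 line with beta catenin targeted HCT116 as companion control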
# HUVEC inhibit: inhibitors of HUVEC proliferation, primary screen, cell-based, 384-well; CellTiter-Glo luminescence, 72 h; hits give low values; viability, % at 10 µM (by protocol); actives 1.1% (n = 86,000);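 active = viability at or below 30%; inactive = viability above 30%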;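 note: 100% = median luminescence of DMSO-only cell control wells on each plate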
# Lung fibro prol: antiproliferative effect on LL 47 fibroblasts – human, LL 47 cells, CellTiter-Glo luminescence, primary screen; LL 47 human lung fibroblast viability, ATP luminescence; hits give low values; viability, % at 10 µM; actives 1.1% (n = 85,000); AID 719, 2007;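 active = viability at or below 50% in the single dose screen; inactive = viability above 50%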;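 note: compound exposure lasted 72 h before the ATP readout; 100% = median luminescence of untreated cell-only wells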
#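 Material: Human LL 47 lung fibroblast cells | Input: 1,150 cells/well | Buffer or medium: IMEM plus 15% FBS | Compound dosing: 0.1% DMSO in all compound wells | Times: Overnight cell rest, 72 h compound treatment at 37 °C | Signal: CellTiter-Glo luminescence measuring cellular ATP | Measure: % viability versus median cells-only luminescence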
# Active calls of the source: *; . = no result given. This is one part of a sample in which hits are shown more often than they occur.
SMILES,bCat KO growth,H69AR growth 86K,PTEN del growth,HUVEC inhibit,Lung fibro prol
CCCc1ccc(Oc2cn[nH]c2-c2ccc(O)c(C)c2O)cc1,39,82,52,56,96
CCOC(=O)c1c(C)[nH]c(C(=O)N/N=C/c2ccc(Br)cc2)c1C,99,.,97,.,.
Cc1ccc(S(=O)(=O)N(Cc2cc3cc4c(cc3[nH]c2=O)OCCO4)CC2CCCO2)cc1 (stereo not drawn),79,65,85,66,99
O=C(NC1CCCCC1)N1CCC(c2nc(-c3ccc(S(=O)(=O)N4CCCC4)cc3)no2)CC1,62,30*,50,73,83
Cc1ccc(Nc2nc(N)nc(CN3CCc4ccccc4C3)n2)cc1,61,71,69,91,95
CC(C)OC(=O)c1nn2c(C(F)(F)F)cc(-c3ccc(Br)o3)nc2c1Br,95,35*,95,77,76
O=C(Nc1ccccc1OC(=O)c1ccc(Cl)cc1)c1ccc(Cl)cc1,61,.,70,.,.
COc1cc(C(=O)Nc2ccccc2-c2nnn(CC(N)=O)n2)cc(OC)c1OC,104,.,108,.,.
C/C(=N/NC(=O)CNC(=O)c1ccccn1)c1ccccc1,107,.,97,.,.
CCOC(=O)N1CCC(NC(=O)c2ccc3c(c2)ncn3C2CCCC2)CC1,100,80,93,94,99
CCCCCn1c(CN2CCN(c3cc(Cl)ccc3C)CC2)nc2c1c(=O)[nH]c(=O)n2C,7,3.5*,10,28*,87
Cc1cc(F)ccc1S(=O)(=O)Nc1ccccc1C(=O)Nc1ncn[nH]1,99,94,88,88,104
CCCCCCOC(=O)C(C#N)c1nc2ccccc2nc1N1CCN(C)CC1 (stereo not drawn),22,3.6*,25,5.8*,85
O=C(NC(CSCc1ccccc1)C(=O)N/N=C/c1ccc(O)cc1O)c1ccc([N+](=O)[O-])cc1 (stereo not drawn),2.9*,30*,3.0*,7.6*,25*
Cc1ccc2cc(CN(Cc3ccccc3)Cc3nnnn3C3CCCC3)c(=O)[nH]c2c1,15,5.0*,15,74,108
Cc1nc2ccccc2c(=O)n1/N=C/c1cn(-c2ccccc2)nc1-c1cccs1,75,35*,75,69,100
COc1ccc2c(c1)CCN=C2Cc1ccc(OC)c(OC)c1,55,.,60,.,.
Cc1ccccc1Cn1cc(NC(=O)c2nn(C)cc2Cl)cn1,92,.,91,.,.
COc1cc(NC(=O)Nc2cccc(Cl)c2)c(OC)cc1NC(=O)CN1CCCCC1,33,7.8*,26,12*,103
Cc1ccc(-n2nc(C)c3c(C)c(CCC(=O)NC(C)c4ccccc4)c(C)nc32)cc1 (stereo not drawn),42,15*,54,59,73
O=C(NC(=S)NC1CCCCCC1)c1cncc(Br)c1,93,.,100,.,.
O=C1c2ccccc2C(=O)C12OC2c1ccc(Cl)cc1 (stereo not drawn),48,.,50,.,.
C=CCOn1c(C)c(C(C)=O)c2c3no[n+]([O-])c3ccc21,88,29*,90,74,88
Cc1ccc(-n2c(C)c3c(C)nnc(C)c3c2C)cc1,.,81,.,87,102
O=C(OCC(=O)N1CCN(c2ccccc2)CC1)c1ccco1,96,29*,96,109,94
SMILES,bCat KO growth,H69AR growth 86K,PTEN del growth,HUVEC inhibit,Lung fibro prol
CN(C)Cc1nc2c(c(=O)[nH]1)C1(CCCCC1)Cc1ccccc1-2,40,7.2*,60,83,73
Cc1ccc2nc(C)/c(=N\O)c(C)nc2c1,88,6.8*,87,93,98
Cc1ccccc1Nc1nc2ccccc2s1,78,.,78,.,.
CCN(CC)S(=O)(=O)c1ccc2oc(C(=O)NCc3ccc(F)cc3)c(C)c2c1,61,33*,62,65,90
O=C1c2[nH]nc(-c3ccccc3O)c2C(c2cccc(Cl)c2)N1CC1CCCO1 (stereo not drawn),84,21*,82,71,91
N#CC1=C(N)OC2=C(CC/C2=C\c2ccccc2)C1c1ccccc1 (stereo not drawn),14,.,11,.,.
COc1ccc(-n2c(Cn3c(=O)sc4ccccc43)nnc2SCC(=O)N2CCCCC2)cc1,86,95,86,105,92
COc1ccc(C2=CC(c3cc(OC)c(OC)c(OC)c3)NC(=S)N2)cc1 (stereo not drawn),33,46,38,79,88
C=CCn1c(SCc2csc(C)n2)nc2sc3c(c2c1=O)CCCC3,66,75,73,61,86
